From PMC3546147 (Bioorganic & medicinal chemistry, 2012)

Columns and labels:
A549 = settings: read-out: GI50, A549, prior hit; cited from earlier work
KB [1] = settings: prior hit; cited from earlier work
DU145 = settings: read-out: GI50, DU145, prior hit; cited from earlier work
KB [2] = experiment: Antiproliferative SRB assay, KB; assay type: cell-based, human; settings: positive control
Method in brief: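 Human nasopharyngeal epidermoid carcinoma KB cells, tested in a panel with A-549, P-gp-expressing KBVIN and DU145 lines. Cytotoxicity was read by the sulforhodamine B (SRB) method, with a reference compound run alongside. GI50 is the molar drug concentration causing 50% tumor cell growth inhibition.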

For `COc1ccc(Nc2nc(Cl)ccc2[N+](=O)[O-])cc1` [1a, 6-chloro-N-(4-methoxyphenyl)-3-nitropyridin-2-amine], the GI50 (A549) is given as 13.5 µM, the “GI50, KB” value (KB [1]) is given as 7.19 µM and the GI50 (DU145) is given as 3.83 µM.

With `CC(=O)O[C@H]1C(=O)[C@@]2(C)[C@H]([C@H](OC(=O)c3ccccc3)[C@]3(O)C[C@H](OC(=O)[C@H](O)[C@@H](NC(=O)c4ccccc4)c4ccccc4)C(C)=C1C3(C)C)[C@]1(OC(C)=O)CO[C@@H]1C[C@@H]2O` [Paclitaxel] the “GI50 ± SD, KB” value (KB [2]) was 0.00777 ± 0.00084 µM and the “GI50 ± SD, KB” value (KB [2]; listed as paclitaxel) was 0.008 µM.
